Assay [1] is filed under the species Rattus norvegicus. As to the kind of experiment: Antilipid peroxidation was determined. It is filed as functional. The gist of the method: (§1)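 Rat brain lipid peroxidation: brains from male SD rats (12 weeks old), exsanguinated under pentobarbital anaesthesia, homogenized to 5% in phosphate buffer pH 7.4. Homogenate incubated with test drug at 37 °C for 1 h. Lipid peroxide quantified by the thiobarbituric acid method.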

Assay [2] is filed under the species Rattus norvegicus. As to the kind of experiment: Antilipid peroxidation was measured at 10e-5 M concentration. It is filed as functional. Put shortly:
as §1

Assay [3] is filed under the species Rattus norvegicus. The assay can be described thus: Inhibition of lipid peroxidation was determined with rat brain tissue homogenates. The class given is functional. The gist of the method: (§2)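 Brains excised from male SD rats (12 weeks), exsanguinated under pentobarbital anesthesia; 5% homogenate in phosphate buffer pH 7.4 incubated with test drug 1 h at 37 °C; lipid peroxide quantified by thiobarbituric acid method.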

Assay [4] deals with Rattus norvegicus. The assay can be described thus: Effect of AOS scavenger on ventricular tachycardia (VT), arrhythmias induced by ischemia-reperfusion in anesthetized rat, frequency, times at 10 mg/kg. It is filed as functional, Cardiac ventricle.
The species entered for assay [5] is Rattus norvegicus. As to the kind of experiment: Inhibition of lipid peroxidation was determined with rat brain tissue homogenates. It is filed as functional. The gist of the method: as §2
Assay [6] deals with Rattus norvegicus. The assay can be described thus: Effect of AOS scavenger on ventricular tachycardia (VT),arrhythmias induced by ischemia-reperfusion in anesthetized rat, duration at 10 mg/kg. It is filed as functional, Cardiac ventricle. To be noted: 10 mg/kg.
Assay [7] deals with Rattus norvegicus. The assay can be described thus: Effect of AOS scavenger on premeture ventricular complexes PVCs, arrhythmias induced by ischemia-reperfusion in anesthetized rat, duration at 10 mg/kg. The class given is functional, Cardiac ventricle. To be noted: 10 mg/kg.
Assay [8] concerns Rattus norvegicus. The assay can be described thus: Effect of AOS scavenger on ventricular fibrillation (VF),arrhythmias induced by ischemia-reperfusion in anesthetized rat, incidence at 10 mg/kg; 5/5. It is filed as functional, Cardiac ventricle.
Assay [9] relates to Rattus norvegicus. The assay can be described thus: Effect of AOS scavenger on ventricular tachycardia (VT),arrhythmias induced by ischemia-reperfusion in anesthetized rat incidence at 10 mg/kg; 4/5. It is filed as functional, Cardiac ventricle.
Assay [10] has as its system Rattus norvegicus. As to the kind of experiment: Effect of AOS scavenger on ventricular fibrillation (VF), arrhythmias induced by ischemia-reperfusion in anesthetized rat, frequency, times at 10 mg/kg. To be noted: 10 mg/kg. The class given is functional, Cardiac ventricle.
Assay [11] has as its system Rattus norvegicus. As to the kind of experiment: Effect of AOS scavenger on ventricular fibrillation (VF), arrhythmias induced by ischemia-reperfusion in anesthetized rat, duration at 10 mg/kg. It is filed as functional, Cardiac ventricle.
For assay [12], the system named is Rattus norvegicus. The assay can be described thus: Effect of AOS scavenger on ventricular fibrillation (VF), arrhythmias induced by ischemia-reperfusion in anesthetized rat, incidence at 3 mg/kg. It is filed as functional, Cardiac ventricle.
For assay [13], the system named is Rattus norvegicus. The assay can be described thus: Effect of AOS scavenger on arrhythmias induced by ischemia-reperfusion in anesthetized rat measured as ventricular tachycardia (VT), incidence at 3 mg/kg; 6/6. The class given is functional, Cardiac ventricle.
Assay [14] has as its system Rattus norvegicus. As to the kind of experiment: Effect of AOS scavenger on arrhythmias induced by ischemia-reperfusion in anesthetized rat measured as ventricular tachycardia (VT), duration at 3 mg/kg. It is filed as functional, Cardiac ventricle.
The species named for assay [15] is Rattus norvegicus. The assay can be described thus: Reducing activity determined by the use of stable radical alpha,alpha-di-phenyl-beta-picrylhydrazyl (DPPH). The class given is functional, organism-based. The gist of the method:
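Compound mixed with equimolar α,α-diphenyl-β-picrylhydrazyl; absorbance at 517 nm read after 20 min; reducing activity taken as absorbance difference from control.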

Assay [16] has as its system Rattus norvegicus. The assay can be described thus: Effect of AOS scavenger on arrhythmias induced by ischemia-reperfusion in anesthetized rat measured as ventricular tachycardia (VT), frequency, times at 3 mg/kg. The class given is functional, Cardiac ventricle.
In assay [17] the test system is Rattus norvegicus. As to the kind of experiment: Effect of AOS scavenger on ventricular fibrillation (VF), arrhythmias induced by ischemia-reperfusion in anesthetized rat, incidence at 3 mg/kg; 6/6. The class given is functional, Cardiac ventricle.
Assay [18] deals with Rattus norvegicus. As to the kind of experiment: Effect of AOS scavenger on premeture ventricular complexes PVCs, arrhythmias induced by ischemia-reperfusion in anesthetized rat, duration at 3 mg/kg. It is filed as functional, Cardiac ventricle.
Assay [19] deals with Rattus norvegicus. The assay can be described thus: Effect of AOS scavenger on ventricular fibrillation (VF),arrhythmias induced by ischemia-reperfusion in anesthetized rat, duration at 20 mg/kg. It is filed as functional, Cardiac ventricle. Put shortly:
(§3)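 Male SD rats (9–13 weeks, 250–370 g) under pentobarbital anesthesia with artificial respiration underwent thoracotomy and LAD coronary occlusion followed by reperfusion. Dosing was oral, 20 mg/kg at 24 h and again 20 mg/kg at 5 min before occlusion. VF and VT incidence, frequency and duration, and mean PVCs/min were recorded at 10 min postreperfusion.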

Assay [20] has as its system Rattus norvegicus. As to the kind of experiment: Effect of AOS scavenger on ventricular tachycardia (VT),arrhythmias induced by ischemia-reperfusion in anesthetized rat, incidence at 20 mg/kg; 8/8. The class given is functional, Cardiac ventricle. Put shortly: as §3
For assay [21], the system named is Rattus norvegicus. The assay can be described thus: Effect of AOS scavenger on ventricular tachycardia (VT),arrhythmias induced by ischemia-reperfusion in anesthetized rat, duration at 20 mg/kg. It is filed as functional, Cardiac ventricle. Put shortly: as §3
Assay [22] concerns Rattus norvegicus. The assay can be described thus: Effect of AOS scavenger on premeture ventricular complexes PVCs, arrhythmias induced by ischemia-reperfusion in anesthetized rat, duration at 20 mg/kg; PVSc/min. It is filed as functional, Cardiac ventricle. The gist of the method: as §3
In assay [23] the test system is Rattus norvegicus. As to the kind of experiment: Effect of AOS scavenger on ventricular fibrillation (VF),arrhythmias induced by ischemia-reperfusion in anesthetized rat, incidence at 20 mg/kg; 4/8. It is filed as functional, Cardiac ventricle. Put shortly: as §3
Assay [24] has as its system Rattus norvegicus. The assay can be described thus: Effect of AOS scavenger on ventricular tachycardia (VT), arrhythmias induced by ischemia-reperfusion in anesthetized rat, frequency, times at 20 mg/kg. The class given is functional, Cardiac ventricle. The gist of the method: as §3
The subject of assay [25] is Rattus norvegicus. The assay can be described thus: Effect of AOS scavenger on ventricular fibrillation (VF), arrhythmias induced by ischemia-reperfusion in anesthetized rat, frequency, times at 20 mg/kg. It is filed as functional, Cardiac ventricle. The gist of the method:
as §3

Assay [26] is described as follows: Reducing activity determined by the use of stable radical alpha,alpha-di-phenyl-beta-picrylhydrazyl (DPPH). More on the design: concentration or dose not given beside the values.

As for `CCCCCCOc1ccc(COC2=C(O)OC(C(O)CO)C2=O)cc1` (stereo unspecified), in the assay filed under Rattus norvegicus [1], the Antilipid peroxidation was found to be 38.8%.
With `CCCCCCCCCCCCCCCCCCOC1=C(O)OC(C2COC(C)(C)O2)C1=O` (stereo unspecified), in the assay filed under Rattus norvegicus [2], the Antilipid peroxidation is 58.5%. Moreover, in the assay listed under Rattus norvegicus [3], the midpoint of inhibition, the IC50, lay at 2.4 µM.
Consider `CCCCCCCCCCCCCCCCCCOC1=C(O)[C@@H](C(O)CO)OC1=O` (stereo in doubt; 8), for which the Frequency with Rattus norvegicus [4] amounted to 3.8; in the assay on Rattus norvegicus [10] it was 1.6. The compound further had an IC50 in the assay listed under Rattus norvegicus [5] of 9.8 µM. Moreover, the Duration with Rattus norvegicus [6] is reported as 11.8 s; in the assay with Rattus norvegicus [11], 122.4 s. Further, in the assay on Rattus norvegicus [7], the PVCs was < 4 PVCs/min. Moreover, the results for the Incidence with Rattus norvegicus [8] and with Rattus norvegicus [9] were 5 N and 4 N, respectively.
For `CCCCCCCCCCCCCCCCCCOC1=C(O)OC(C(O)COC(C)=O)C1=O` (stereo unspecified), in the assay filed under Rattus norvegicus [2], the Antilipid peroxidation was 76.3%. The IC50 in the assay listed under Rattus norvegicus [3] amounted to 4.2 µM.
For the compound `CCCCCCCCCCCCCCCCCCOC1=C(O)O/C(=C\CO)C1=O`, the Antilipid peroxidation in the assay filed under Rattus norvegicus [2] worked out at 53.5%. For the same compound, in the assay filed under Rattus norvegicus [3], inhibition was half-maximal at 8.5 µM (IC50).
In the assay filed under Rattus norvegicus [3], `CCCCCCCCCCCCCOC1=C(O)OC(C(O)CO)C1=O` (stereo unspecified) displayed an IC50 of 7.4 µM. Also, in the assay listed under Rattus norvegicus [1], the Antilipid peroxidation was 57.4%.
In the case of `O=C1O[C@H]([C@@H](O)CO)C(O)=C1O` [ASCORBIC ACID], the results for the Duration with Rattus norvegicus [12] and with Rattus norvegicus [14] were 41.4 s and 8.2 s, respectively. Further, the Frequency is listed as 4 in the assay on Rattus norvegicus [12] and 3.7 in the assay on Rattus norvegicus [16]. The Incidence in the assay with Rattus norvegicus [13] and in the assay on Rattus norvegicus [17] was 6 N in each case. The compound further returned a Reducing activity in the assay filed under Rattus norvegicus [15] of 93.4%. This compound also displayed an Activity with Rattus norvegicus [18] of 7.4 min. Further, the Antilipid peroxidation in the assay listed under Rattus norvegicus [1] was -71%.
Turning to `Oc1ncnc2[nH]ncc12` [ALLOPURINOL], the Duration in the assay on Rattus norvegicus [19] was 1.3 s; in the assay on Rattus norvegicus [21], 5.9 s. In addition, the Incidence in the assay on Rattus norvegicus [20] stood at 8 N; in the assay with Rattus norvegicus [23], 4 N. Further, the Activity in the assay on Rattus norvegicus [22] was determined as 2.7 min. Moreover, the figures for the Frequency with Rattus norvegicus [24] and in the assay on Rattus norvegicus [25] were 3.1 and 0.9, respectively.
`CCCCCCCCCCCCCCCCOC1=C(O)OC(C(O)CO)C1=O` (stereo unspecified) yielded an IC50 in the assay filed under Rattus norvegicus [3] of 6.8 µM. The Antilipid peroxidation in the assay listed under Rattus norvegicus [1] was found to be 56.1%.
`CCCCCCCCCCCCCCCCCCCCCOC1=C(O)OC(C(O)CO)C1=O` (stereo unspecified) registered a half-inhibitory concentration (IC50) in the assay listed under Rattus norvegicus [3] of 11 µM. In assay [26], this compound registered a Reducing activity of 94.3%. Besides, the Antilipid peroxidation in the assay filed under Rattus norvegicus [1] was 30.6%.
In the assay listed under Rattus norvegicus [3], `CCCCCCCCCCCCCCCCCCOC1=C(O)OC(CCO)C1=O` (stereo unspecified) displayed an IC50 of 6.8 µM. In addition, in [26], the Reducing activity stood at 93.9%. In the assay filed under Rattus norvegicus [1], the Antilipid peroxidation was 52%.
